In ChEMBL document CHEMBL1287776, “Synthesis and biological evaluations of P4-benzoxaborole-substituted macrocyclic inhibitors of HCV NS3 protease” (Bioorg Med Chem Lett, 2010):

What was measured:
Hepatitis C virus [1] = assay: Antiviral activity against HCV 1a infected in human Huh-7 cells after 48hrs by luciferase assay; format: functional, organism-based, Hepacivirus hominis; details: subtype 1a, Huh-7, 48 h
How it was run: (§1)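 Subgenomic (NS3-NS5B) luciferase replicon cells for genotype 1a or 1b. The 1b ET line is stably transfected with a firefly luciferase-ubiquitin-neo replicon carrying cell culture adaptive mutations. Cells are seeded at 5 × 10³/well onto compounds in 1% DMSO final. Luciferase is read after 48 h. EC50 comes from an 11-point, 3-fold dilution curve, as % inhibition versus no-compound control, with a four-parameter logistic fit.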

Hepatitis C virus [2] = assay: Antiviral activity against HCV 1b infected in human Huh-7 cells after 48hrs by luciferase assay; format: functional, organism-based, Hepacivirus hominis; details: genotype 1b, Huh-7, 48 h; how it was run: as §1
[3] = Inhibition of HCV 1a NS3/4A protease by FRET assay; parameters: species or system Hepatitis C virus subtype 1a
How it was run: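 FRET assay with the genotype 1a NS3/4A protease domain and a fluorogenic peptide substrate. Buffer is 50 mM HEPES, 20% sucrose, 5 mM DTT and 0.05% NP-40. Initial rates are read at ex 490/em 520 nm. IC50 values are means of duplicate or triplicate experiments.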

[4] = (§2) Oral bioavailability in rat; format: ADME, organism-based; details: in vivo
How it was run: (§3)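 Rat pharmacokinetics with blood drawn from both the jugular and portal veins after oral dosing, with IV dosing as reference. Absorption is calculated from portal vein drug levels. Oral bioavailability is calculated from jugular vein levels, each compared with levels after IV administration.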

Rattus norvegicus [5] = organism: Rattus norvegicus; assay: Metabolic absorption in rat; format: ADME, organism-based; details: in vivo; how it was run: as §3
Rattus norvegicus [6] = assay: as §2; format: ADME, organism-based; details: in vivo, BLD = below limit of detection; how it was run: as §3

Row | SMILES | EC50 (Hepatitis C virus [1]) | EC50 (Hepatitis C virus [2]) | IC50 [3] | bioavailability [4] | Activity (Rattus norvegicus [5]) | F (Rattus norvegicus [6]) | Activity (Rattus norvegicus [5]; BLD = below limit of detection)
1 | CC1OB(O)c2cc(NC(=O)N[C@H]3CCCCC/C=C\[C@@H]4C[C@@]4(C(=O)NS(=O)(=O)C4CC4)NC(=O)C4C[C@@H](OC(=O)N5Cc6cccc(F)c6C5)CN4C3=O)c(F)cc21 (some centres undefined) | 20 nM | 1.2 nM | 0.4 nM | – | – | – | –
2 | O=C(NCc1ccc2c(c1)B(O)OC2)N[C@H]1CCCCC/C=C\[C@@H]2C[C@@]2(C(=O)NS(=O)(=O)C2CC2)NC(=O)C2C[C@@H](OC(=O)N3Cc4cccc(F)c4C3)CN2C1=O (some centres undefined) | 160 nM | 0.9 nM | 0.4 nM | 0.7% | 0.6% | – | –
3 | COc1cnc(O[C@@H]2CC3C(=O)N[C@]4(C(=O)NS(=O)(=O)C5CC5)C[C@H]4/C=C\CCCCC[C@H](NC(=O)Nc4ccc5c(c4)B(O)OC5)C(=O)N3C2)c2cc(Cl)ccc12 (some centres undefined) | 60.3 nM | 3.9 nM | 0.6 nM | – | – | – | –
4 | O=C(Nc1ccc2c(c1)B(O)OC2)N[C@H]1CCCCC/C=C\[C@@H]2C[C@@]2(C(=O)NS(=O)(=O)C2CC2)NC(=O)C2C[C@@H](OC(=O)N3Cc4cccc(F)c4C3)CN2C1=O (some centres undefined) | 159 nM | 3.7 nM | 0.4 nM | 0.5% | 0.9% | – | –
5 | O=C(N[C@H]1CCCCC/C=C\[C@@H]2C[C@@]2(C(=O)NS(=O)(=O)C2CC2)NC(=O)C2C[C@@H](OC(=O)N3Cc4cccc(F)c4C3)CN2C1=O)Oc1ccc2c(c1)COB2O (some centres undefined) | 3550 nM | 172 nM | 2.4 nM | – | – | – | –
6 | O=C(N[C@H]1CCCCC/C=C\[C@@H]2C[C@@]2(C(=O)NS(=O)(=O)C2CC2)NC(=O)C2C[C@@H](OC(=O)N3Cc4cccc(F)c4C3)CN2C1=O)Oc1ccc2c(c1)B(O)OC2 (some centres undefined) | 661 nM | 15 nM | 1.6 nM | – | – | – | –
7 | CC(C)(C)OC(=O)N[C@H]1CCCCC/C=C\[C@@H]2C[C@@]2(C(=O)NS(=O)(=O)C2CC2)NC(=O)[C@@H]2C[C@@H](OC(=O)N3Cc4cccc(F)c4C3)CN2C1=O [DANOPREVIR] | 1 nM | 1.1 nM | 0.4 nM | 20% | 17.4% | – | –
8 | COc1cnc(O[C@@H]2CC3C(=O)N[C@]4(C(=O)NS(=O)(=O)C5CC5)C[C@H]4/C=C\CCCCC[C@H](NC(=O)NCc4ccc5c(c4)B(O)OC5)C(=O)N3C2)c2cc(Cl)ccc12 (some centres undefined) | 50.1 nM | 3.9 nM | 0.4 nM | – | – | – | –

The remaining compounds from weak to strong by EC50 (Hepatitis C virus [1]), led by results:

Row | EC50 (Hepatitis C virus [1]) | EC50 (Hepatitis C virus [2]) | IC50 [3] | bioavailability [4] | Activity (Rattus norvegicus [5]) | F (Rattus norvegicus [6]) | Activity (Rattus norvegicus [5]; BLD = below limit of detection) | SMILES
9 | 35 nM | 1.5 nM | < 0.2 nM | – | – | – | – | O=C(Nc1cc2c(cc1F)COB2O)N[C@H]1CCCCC/C=C\[C@@H]2C[C@@]2(C(=O)NS(=O)(=O)C2CC2)NC(=O)C2C[C@@H](OC(=O)N3Cc4cccc(F)c4C3)CN2C1=O (some centres undefined)
10 | 12.5 nM | 1.2 nM | 5.6 nM | – | – | – | – | COc1ccc2c(O[C@@H]3CC4C(=O)N[C@]5(C(=O)NS(=O)(=O)C6CC6)C[C@H]5/C=C\CCCCC[C@H](NC(=O)Nc5ccc6c(c5)B(O)OC6)C(=O)N4C3)cc(-c3nc(C(C)C)cs3)nc2c1C (some centres undefined)
11 | 4.2 nM | 0.5 nM | 4.1 nM | – | – | BLD | BLD | COc1ccc2c(O[C@@H]3CC4C(=O)N[C@]5(C(=O)NS(=O)(=O)C6CC6)C[C@H]5/C=C\CCCCC[C@H](NC(=O)NCc5ccc6c(c5)B(O)OC6)C(=O)N4C3)cc(-c3nc(C(C)C)cs3)nc2c1C (some centres undefined)
12 | 2.3 nM | 1.4 nM | 10 nM | – | – | – | – | COc1ccc2c(O[C@@H]3C[C@H]4C(=O)N[C@]5(C(=O)NS(=O)(=O)C6CC6)C[C@H]5/C=C\CCCCN(C)C(=O)[C@@H]4C3)cc(-c3nc(C(C)C)cs3)nc2c1C [SIMEPREVIR]
